According to ChEMBL document CHEMBL5149991 (J Med Chem, 2021):

Key:
Histamine H2 receptor = Histamine H2 receptor (Homo sapiens, UniProt P25021); experiment: Displacement of [3H]UR-DE257 from human histamine H2 receptor stably expressed in baculovirus infected Sf9 cell membrane co-expressing RG-Salpha S incubated for 60 mins by scintillation counting analysis; type: cell membranes
Histamine H3 receptor [1] = target: T1, Histamine H3 receptor (Homo sapiens, UniProt Q9Y5N1); experiment: Displacement of [3H]UR-PI294 from human histamine H3 receptor stably expressed in baculovirus infected Sf9 cell membrane co-expressing G-alphai2 and G-beta1gamma2 incubated for 60 mins by scintillation counting analysis; type: cell membranes
In short: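 hH3R + Gαi2 + Gβ1γ2 expressed in Sf9 membranes. […] Mean ± SEM from N independent experiments in triplicate.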

Histamine H1 receptor = Histamine H1 receptor (Homo sapiens, UniProt P35367)
Histamine H4 receptor = Histamine H4 receptor (Homo sapiens, UniProt Q9H3N8)
Histamine H3 receptor [2] = target: T1, Histamine H3 receptor

T1 sequence (Q9Y5N1 whole entry): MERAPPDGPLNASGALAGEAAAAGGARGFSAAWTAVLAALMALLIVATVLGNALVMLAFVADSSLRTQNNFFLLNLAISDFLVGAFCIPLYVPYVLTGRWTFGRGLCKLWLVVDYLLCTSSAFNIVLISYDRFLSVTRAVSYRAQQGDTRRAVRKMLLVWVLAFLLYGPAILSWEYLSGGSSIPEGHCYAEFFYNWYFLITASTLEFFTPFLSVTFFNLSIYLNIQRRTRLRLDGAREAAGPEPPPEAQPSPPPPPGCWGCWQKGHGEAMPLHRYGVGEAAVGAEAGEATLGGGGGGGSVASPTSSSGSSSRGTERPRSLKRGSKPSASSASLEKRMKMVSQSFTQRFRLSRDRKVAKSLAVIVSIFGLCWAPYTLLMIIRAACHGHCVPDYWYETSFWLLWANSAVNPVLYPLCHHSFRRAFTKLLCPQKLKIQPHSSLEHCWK
Chain of Histamine H1 receptor (P35367 whole entry): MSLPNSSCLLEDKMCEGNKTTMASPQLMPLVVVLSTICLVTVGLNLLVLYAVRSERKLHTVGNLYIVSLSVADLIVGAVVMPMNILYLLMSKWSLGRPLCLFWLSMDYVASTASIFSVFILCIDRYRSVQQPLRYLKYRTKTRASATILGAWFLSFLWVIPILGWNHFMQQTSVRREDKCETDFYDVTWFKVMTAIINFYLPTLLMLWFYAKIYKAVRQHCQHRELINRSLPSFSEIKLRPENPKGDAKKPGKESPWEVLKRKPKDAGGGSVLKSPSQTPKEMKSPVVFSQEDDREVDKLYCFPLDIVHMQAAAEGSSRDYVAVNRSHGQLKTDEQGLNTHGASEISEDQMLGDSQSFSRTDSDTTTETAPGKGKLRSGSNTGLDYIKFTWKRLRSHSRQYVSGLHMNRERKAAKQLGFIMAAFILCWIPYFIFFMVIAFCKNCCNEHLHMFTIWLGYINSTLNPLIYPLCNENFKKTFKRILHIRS
Chain of Histamine H2 receptor (P25021 whole entry): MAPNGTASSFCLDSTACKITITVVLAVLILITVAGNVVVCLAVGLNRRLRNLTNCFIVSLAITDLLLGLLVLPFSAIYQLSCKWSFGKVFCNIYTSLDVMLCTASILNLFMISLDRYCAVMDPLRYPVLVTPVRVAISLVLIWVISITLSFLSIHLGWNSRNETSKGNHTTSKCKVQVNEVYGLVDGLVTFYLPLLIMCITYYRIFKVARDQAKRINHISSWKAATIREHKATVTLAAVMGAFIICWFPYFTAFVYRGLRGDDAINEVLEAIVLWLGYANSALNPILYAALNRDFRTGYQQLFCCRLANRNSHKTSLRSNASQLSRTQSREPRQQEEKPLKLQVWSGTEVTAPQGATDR
Chain of Histamine H4 receptor (Q9H3N8 whole entry): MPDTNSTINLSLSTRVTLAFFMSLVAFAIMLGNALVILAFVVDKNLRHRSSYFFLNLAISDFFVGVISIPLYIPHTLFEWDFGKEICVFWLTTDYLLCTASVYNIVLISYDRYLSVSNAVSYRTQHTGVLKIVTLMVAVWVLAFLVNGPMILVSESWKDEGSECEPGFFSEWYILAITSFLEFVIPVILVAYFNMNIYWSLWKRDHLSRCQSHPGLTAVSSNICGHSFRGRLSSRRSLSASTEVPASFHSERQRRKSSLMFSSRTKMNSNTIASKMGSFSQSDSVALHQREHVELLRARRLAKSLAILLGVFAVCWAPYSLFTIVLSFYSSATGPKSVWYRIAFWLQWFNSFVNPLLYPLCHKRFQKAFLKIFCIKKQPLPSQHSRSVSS

Cc1nc(N)sc1-c1ccc(N/C(N)=N/C(=O)NCC(C)C2CCCCC2)cc1 (stereo not drawn)
Ki (Histamine H2 receptor): 309 nM
Ki (Histamine H3 receptor [1]): 5620 nM
Kd (Histamine H1 receptor): 4.5 nM
Ki (Histamine H1 receptor): 2880 nM
Kd (Histamine H4 receptor): 16 nM
Ki (Histamine H4 receptor): 7760 nM

Cc1ccc(CC(C)CNC(=O)/N=C(\N)Nc2cccc(-c3sc(N)nc3C)c2)cc1 (stereo not drawn)
Ki (Histamine H2 receptor): 234 nM
Ki (Histamine H3 receptor [1]): 12900 nM
Kd (Histamine H1 receptor): 4.5 nM
Ki (Histamine H1 receptor): 5250 nM
Kd (Histamine H4 receptor): 16 nM
Ki (Histamine H4 receptor): 7410 nM

Cc1nc(N)sc1-c1ccc(N/C(N)=N/C(=O)NCc2ccccc2)cc1
Ki (Histamine H2 receptor): 214 nM
Ki (Histamine H3 receptor [1]): 8510 nM
Kd (Histamine H1 receptor): 4.5 nM
Ki (Histamine H1 receptor): 1290 nM
Kd (Histamine H3 receptor [2]): 3 nM
Ki (Histamine H3 receptor [2]): 8510 nM
Kd (Histamine H4 receptor): 16 nM
Ki (Histamine H4 receptor): 12000 nM

C[C@@H](NC(=O)/N=C(\N)NCCCc1c[nH]cn1)c1ccccc1
Ki (Histamine H2 receptor): 6.17 nM
Ki (Histamine H3 receptor [1]): 1.7 nM
Kd (Histamine H1 receptor): 4.5 nM
Ki (Histamine H1 receptor): 3980 nM
Kd (Histamine H4 receptor): 16 nM
Ki (Histamine H4 receptor): 8.51 nM

NCCCCCCCCNC(=O)/N=C(\N)NCCCc1nnc(N)s1
Ki (Histamine H2 receptor): 33.1 nM
Ki (Histamine H3 receptor [1]): > 10000 nM
Kd (Histamine H1 receptor): 4.5 nM
Ki (Histamine H1 receptor): 525 nM
Kd (Histamine H4 receptor): 16 nM
Ki (Histamine H4 receptor): > 10000 nM

Cc1nnc(CCCN/C(N)=N/C(=O)NCc2ccccc2)s1
Ki (Histamine H2 receptor): 5620 nM
Ki (Histamine H3 receptor [1]): > 10000 nM
Kd (Histamine H1 receptor): 4.5 nM
Ki (Histamine H1 receptor): 10700 nM
Kd (Histamine H4 receptor): 16 nM
Ki (Histamine H4 receptor): > 10000 nM

Cc1nnc(CCCN/C(N)=N/C(=O)NCCCCCCCCN)s1
Ki (Histamine H2 receptor): 1820 nM
Ki (Histamine H3 receptor [1]): 11700 nM
Kd (Histamine H1 receptor): 4.5 nM
Ki (Histamine H1 receptor): 309 nM
Kd (Histamine H4 receptor): 16 nM
Ki (Histamine H4 receptor): > 10000 nM

Cc1nc(N)sc1-c1ccc(N/C(N)=N/C(=O)NCCCCCCNC(=O)/N=C(\N)Nc2ccc(-c3sc(N)nc3C)cc2)cc1
Ki (Histamine H2 receptor): 347 nM
Ki (Histamine H3 receptor [1]): 1950 nM
Kd (Histamine H1 receptor): 4.5 nM
Ki (Histamine H1 receptor): 2140 nM
Kd (Histamine H4 receptor): 16 nM
Ki (Histamine H4 receptor): 2140 nM

Cc1nc(N)sc1-c1cccc(N/C(N)=N/C(=O)NCC(C)CCCc2ccccc2)c1 (stereo not drawn)
Ki (Histamine H2 receptor): 234 nM
Ki (Histamine H3 receptor [1]): 10700 nM
Kd (Histamine H1 receptor): 4.5 nM
Ki (Histamine H1 receptor): 13200 nM
Kd (Histamine H4 receptor): 16 nM
Ki (Histamine H4 receptor): 7080 nM

N/C(=N\C(=O)NCc1ccccc1)NCC1CCc2nc(N)sc2C1 (stereo not drawn)
Ki (Histamine H2 receptor): 302 nM
Kd (Histamine H1 receptor): 4.5 nM
Ki (Histamine H1 receptor): 3890 nM
Kd (Histamine H3 receptor [2]): 3 nM
Ki (Histamine H3 receptor [2]): 11200 nM
Kd (Histamine H4 receptor): 16 nM
Ki (Histamine H4 receptor): 5890 nM

Cc1nc(N)sc1-c1cccc(N/C(N)=N/C(=O)NCc2ccccc2)c1
Ki (Histamine H2 receptor): 302 nM
Ki (Histamine H3 receptor [1]): > 10000 nM
Kd (Histamine H1 receptor): 4.5 nM
Ki (Histamine H1 receptor): 7240 nM
Kd (Histamine H4 receptor): 16 nM
Ki (Histamine H4 receptor): > 10000 nM

Cc1ccc(CC(C)CNC(=O)/N=C(\N)NCCCc2nnc(N)o2)cc1 (stereo not drawn)
Ki (Histamine H2 receptor): 676 nM
Ki (Histamine H3 receptor [1]): 9120 nM
Kd (Histamine H1 receptor): 4.5 nM
Ki (Histamine H1 receptor): 2690 nM
Kd (Histamine H4 receptor): 16 nM
Ki (Histamine H4 receptor): > 10000 nM

Cc1nc(N)oc1CCCN/C(N)=N/C(=O)NCc1ccccc1
Ki (Histamine H2 receptor): 389 nM
Ki (Histamine H3 receptor [1]): > 10000 nM
Kd (Histamine H1 receptor): 4.5 nM
Ki (Histamine H1 receptor): 8910 nM
Kd (Histamine H4 receptor): 16 nM
Ki (Histamine H4 receptor): > 10000 nM

Cc1nnc(CCCN/C(N)=N/C(=O)NCC(C)C2CCCCC2)s1 (stereo not drawn)
Ki (Histamine H2 receptor): 1050 nM
Kd (Histamine H1 receptor): 4.5 nM
Ki (Histamine H1 receptor): 7080 nM
Kd (Histamine H3 receptor [2]): 3 nM
Ki (Histamine H3 receptor [2]): 11500 nM
Kd (Histamine H4 receptor): 16 nM
Ki (Histamine H4 receptor): > 10000 nM

C[C@@H](NC(=O)/N=C(\N)NCCCn1cc(CN(C)C)nn1)c1ccccc1
Ki (Histamine H2 receptor): 4470 nM
Ki (Histamine H3 receptor [1]): 10200 nM
Kd (Histamine H1 receptor): 4.5 nM
Ki (Histamine H1 receptor): > 10000 nM
Kd (Histamine H4 receptor): 16 nM
Ki (Histamine H4 receptor): > 10000 nM

Cc1nc(N)sc1-c1cccc(N/C(N)=N/C(=O)NCCCCCCNC(=O)/N=C(\N)Nc2cccc(-c3sc(N)nc3C)c2)c1
Ki (Histamine H2 receptor): 380 nM
Ki (Histamine H3 receptor [1]): 708 nM
Kd (Histamine H1 receptor): 4.5 nM
Ki (Histamine H1 receptor): 1450 nM
Kd (Histamine H4 receptor): 16 nM
Ki (Histamine H4 receptor): 2340 nM

Cc1ccc(CC(C)CNC(=O)/N=C(\N)NCC2CCc3nc(N)sc3C2)cc1 (stereo not drawn)
Ki (Histamine H2 receptor): 107 nM
Kd (Histamine H1 receptor): 4.5 nM
Ki (Histamine H1 receptor): 182 nM
Kd (Histamine H3 receptor [2]): 3 nM
Ki (Histamine H3 receptor [2]): 1950 nM
Kd (Histamine H4 receptor): 16 nM
Ki (Histamine H4 receptor): 3390 nM

N/C(=N\C(=O)NCCCCCCCCNC(=O)/N=C(\N)NCCCc1nnc(N)s1)NCCCc1nnc(N)s1
Ki (Histamine H2 receptor): 4.79 nM
Ki (Histamine H3 receptor [1]): 6920 nM
Kd (Histamine H1 receptor): 4.5 nM
Ki (Histamine H1 receptor): 1820 nM
Kd (Histamine H4 receptor): 16 nM
Ki (Histamine H4 receptor): 8910 nM
